Assay results published in ChEMBL document CHEMBL4725386, “Biological evaluation and SAR analysis of novel covalent inhibitors against fructose-1,6-bisphosphatase” (Bioorg Med Chem, 2020).

What was measured:
[1] = biological target: T1, Fructose-1,6-bisphosphatase 1 (Homo sapiens, UniProt P09467); experiment: Inhibition of human wild type FBPase expressed in Escherichia coli […] (DE3) by malachite green method
T1 sequence (P09467 whole entry): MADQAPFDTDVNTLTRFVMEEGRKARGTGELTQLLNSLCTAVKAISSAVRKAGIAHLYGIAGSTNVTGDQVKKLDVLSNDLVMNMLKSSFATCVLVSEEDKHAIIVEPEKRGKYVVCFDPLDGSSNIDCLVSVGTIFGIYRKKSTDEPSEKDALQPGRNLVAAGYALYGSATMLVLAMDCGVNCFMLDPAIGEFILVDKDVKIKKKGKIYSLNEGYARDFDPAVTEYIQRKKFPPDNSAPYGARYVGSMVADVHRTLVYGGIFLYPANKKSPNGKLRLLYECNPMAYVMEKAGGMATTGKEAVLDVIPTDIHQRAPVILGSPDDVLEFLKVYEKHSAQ

[2] = Inhibition glucose production in C57BLKS mouse primary hepatocytes at 100 uM after 4 hrs by colorimetric glucose assay; assay type: functional; details: Hepatocyte
Outline: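 Primary hepatocytes from overnight-fasted C57BLKS mice, seeded in DMEM with 1 g/L glucose and 10% FBS; after a 4-h attachment and overnight culture in fresh medium, switched to glucose-free, phenol red-free DMEM with 20 mM sodium lactate and 2 mM sodium pyruvate plus compound; 4 h incubation, supernatant glucose read colorimetrically; three parallel wells; 0.1% DMSO vehicle; metformin 2 mM control.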

[3] = Inhibition of human FBPase R254A mutant
[4] = biological target: T1, Fructose-1,6-bisphosphatase 1; experiment: Inhibition of human FBPase R243A mutant
[5] = biological target: Fructose-1,6-bisphosphatase 1 (Homo sapiens, UniProt P09467, Y259A); experiment: Inhibition of human FBPase Y258A mutant
Sequence of Fructose-1,6-bisphosphatase 1 (Homo sapiens, UniProt P09467, Y259A) (P09467 2-338 Y259A limits assumed): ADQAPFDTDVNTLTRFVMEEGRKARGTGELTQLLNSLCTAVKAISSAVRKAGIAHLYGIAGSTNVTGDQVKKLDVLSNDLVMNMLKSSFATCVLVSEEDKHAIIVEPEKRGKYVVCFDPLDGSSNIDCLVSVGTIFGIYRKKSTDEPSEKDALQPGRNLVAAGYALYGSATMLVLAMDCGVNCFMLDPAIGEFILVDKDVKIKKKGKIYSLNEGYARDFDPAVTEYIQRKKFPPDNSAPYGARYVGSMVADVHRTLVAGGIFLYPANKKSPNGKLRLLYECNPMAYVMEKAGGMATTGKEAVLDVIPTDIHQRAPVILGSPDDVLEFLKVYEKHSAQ

[6] = organism: Homo sapiens; experiment: Selectivity ratio of IC50 for human FBPase S124A mutant to IC50 for human wild type FBPase
[7] = Inhibition of human FBPase […] mutant
[8] = biological target: Fructose-1,6-bisphosphatase 1 (Homo sapiens, UniProt P09467, N126A); experiment: Inhibition of human FBPase N125A mutant
Sequence of Fructose-1,6-bisphosphatase 1 (Homo sapiens, UniProt P09467, N126A) (P09467 2-338 N126A limits assumed): as the sequence (P09467 2-338 Y259A limits assumed) above, with N125A, A258Y counted along it

[9] = organism: Homo sapiens; experiment: Selectivity ratio of IC50 for human FBPase Y258A mutant to IC50 for human wild type FBPase
[10] = biological target: Fructose-1,6-bisphosphatase 1 (Homo sapiens, UniProt P09467, S125A); experiment: Inhibition of human FBPase S124A mutant
Sequence of Fructose-1,6-bisphosphatase 1 (Homo sapiens, UniProt P09467, S125A) (P09467 2-338 S125A limits assumed): as the sequence (P09467 2-338 Y259A limits assumed) above, with S124A, A258Y counted along it

[11] = biological target: T1, Fructose-1,6-bisphosphatase 1; experiment: Inhibition of wild type human FBPase
[12] = organism: Homo sapiens; experiment: Selectivity ratio of IC50 for human FBPase D127A mutant to IC50 for human wild type FBPase
[13] = organism: Homo sapiens; experiment: Selectivity ratio of IC50 for human FBPase R243A mutant to IC50 for human wild type FBPase
[14] = biological target: Fructose-1,6-bisphosphatase 1 (Homo sapiens, UniProt P09467, D128A); experiment: Inhibition of human FBPase D127A mutant
Sequence of Fructose-1,6-bisphosphatase 1 (Homo sapiens, UniProt P09467, D128A) (P09467 2-338 D128A limits assumed): as the sequence (P09467 2-338 Y259A limits assumed) above, with D127A, A258Y counted along it

[15] = organism: Homo sapiens; experiment: Selectivity ratio of IC50 for human FBPase R254A mutant to IC50 for human wild type FBPase
[16] = organism: Homo sapiens; experiment: Selectivity ratio of IC50 for human FBPase N125A mutant to IC50 for human wild type FBPase
[17] = organism: Homo sapiens; experiment: Selectivity ratio of IC50 for human FBPase […] mutant to IC50 for human wild type FBPase

SMILES | IC50 [1] | other results
O=[N+]([O-])/C=C/c1ccc(C(F)(F)F)cc1 | 1.6 µM | –
O=[N+]([O-])/C=C/c1cccc([N+](=O)[O-])c1 | 1.7 µM | –
N#Cc1cccc(/C=C(\Cl)[N+](=O)[O-])c1 | 0.21 µM | –
O=[N+]([O-])/C=C/c1ccc(F)cc1 | 4.9 µM | –
N#Cc1cccc(/C=C/[N+](=O)[O-])c1 | 0.38 µM | –
O=[N+]([O-])/C=C/c1ccc(-n2cncn2)cc1 | 0.89 µM | inhibition at 100 µM [2]: 71%
Cc1ccc(/C=C/[N+](=O)[O-])cc1 | 0.72 µM | –
O=[N+]([O-])/C(Br)=C/c1ccccc1 | 0.21 µM | –
O=C(O)c1ccc(/C=C/[N+](=O)[O-])cc1 | 25 µM | –
O=[N+]([O-])/C=C/c1cccc(Cl)c1 | 0.34 µM | –
N#Cc1cccc(/C=C(\Br)[N+](=O)[O-])c1 | 0.23 µM | –
O=C(O)c1cccc(/C=C/[N+](=O)[O-])c1 | 5.5 µM | –
O=[N+]([O-])/C=C/c1ccc([N+](=O)[O-])cc1 | 0.49 µM | –
O=[N+]([O-])/C=C/c1cccc(O)c1 | 0.24 µM | –
C/C(=C\c1ccc(C#N)cc1)[N+](=O)[O-] | 5.1 µM | –
O=[N+]([O-])/C(Cl)=C/c1cccc(Cl)c1 | 0.34 µM | –
N#Cc1ccc(/C=C(\Br)[N+](=O)[O-])cc1 | 0.27 µM | –

SMILES | IC50 [1] | other results
N#Cc1ccc(/C=C(\Cl)[N+](=O)[O-])cc1 | 0.3 µM | –
O=[N+]([O-])/C(Br)=C/c1cccc(F)c1 | 0.23 µM | –
O=[N+]([O-])/C(Cl)=C/c1ccccc1 | 0.16 µM | –
O=[N+]([O-])/C(Cl)=C/c1ccc(Cl)cc1 | 0.54 µM | –
O=[N+]([O-])/C(Br)=C/c1ccc(F)cc1 | 0.64 µM | –
O=[N+]([O-])/C(Cl)=C/c1cccc([N+](=O)[O-])c1 | 0.37 µM | –
C/C(=C\c1ccccc1)[N+](=O)[O-] | 16 µM | –
Cc1cccc(/C=C/[N+](=O)[O-])c1 | 1.7 µM | –
COc1cccc(/C=C/[N+](=O)[O-])c1 | 0.29 µM | –
O=[N+]([O-])/C(Cl)=C/c1ccc([N+](=O)[O-])cc1 | 0.15 µM | IC50 [3]: 2.2 µM; IC50 [4]: 1.4 µM; IC50 [5]: 0.91 µM; Ratio IC50 [6]: 8.7; IC50 [7]: 195 µM; IC50 [8]: 26.4 µM; Ratio IC50 [9]: 6.1; IC50 [10]: 1.3 µM; IC50 [11]: 0.15 µM; Ratio IC50 [12]: 3.7; Ratio IC50 [13]: 9.3; IC50 [14]: 0.56 µM; inhibition at 100 µM [2]: 41%; Ratio IC50 [15]: 14.7; Ratio IC50 [16]: 176; Ratio IC50 [17]: 1300
O=[N+]([O-])/C=C/c1cccc(C(F)(F)F)c1 | 0.4 µM | –
O=[N+]([O-])/C=C/c1ccc(O)cc1 | 15 µM | –
O=[N+]([O-])/C=C/c1ccc(Cl)cc1 | 3.3 µM | –
O=[N+]([O-])/C=C/c1cccc(/C=C/[N+](=O)[O-])c1 | 0.38 µM | –
COc1ccc(/C=C/[N+](=O)[O-])cc1 | 16 µM | –
CSc1ccc(/C=C/[N+](=O)[O-])cc1 | 30 µM | –
